Assays:
[1] = target: Angiotensin II receptor (Homo sapiens) (UniProt P30556+P50052); assay: In vitro angiotensin II-like activity, expressed as percent relative to angiotensin II, measured in the rabbit aorta strip assay; assay type: functional, tissue-based; details: Oryctolagus cuniculus
Rattus norvegicus [2] = assay: Dose required for the two fold increase in the dose of AII to produce the same elevation in blood pressure as in the control period.(in vivo); assay type: functional
How it was run: (§1)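 Rat blood pressure assay in vivo, using 250-g rats. ID50 is the antagonist dose, in ng/rat per min, that requires a twofold increase in the AII dose to give the same blood pressure rise as in the control period.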

Rattus norvegicus [3] = assay: AII-like activity, expressed as percent relative to AII (angiotensin II) was measured in the in vivo rat blood pressure assay; assay type: functional
How it was run: (§2)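 Rat blood pressure assay in vivo. Residual agonist activity is expressed as percent activity relative to AII.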

Oryctolagus cuniculus [4] = species: Oryctolagus cuniculus; assay: pA2 value was determined in the range of competitive inhibition in the in vitro rabbit aorta strip assay; g = partial agonist at 10 ng/mL; assay type: functional; details: filed as partial agonist
Oryctolagus cuniculus [5] = species: Oryctolagus cuniculus; assay: AII-like activity, expressed as percent relative to AII (angiotensin II) was measured in the in vitro rabbit aorta strip assay; g = partial agonist at 10 ng/mL; assay type: functional; details: filed as partial agonist
Rattus norvegicus [6] = assay: In vivo AII-like activity, expressed as percent activity relative to AII (angiotensin II), measured in rat blood pressure assay; assay type: functional; how it was run: as §2
Rattus norvegicus [7] = species: Rattus norvegicus; assay: Dose required for the two fold increase in the dose of AII to produce the same elevation in blood pressure as in the control period.; assay type: functional; how it was run: as §1
Oryctolagus cuniculus [8] = species: Oryctolagus cuniculus; assay: AII-like activity, expressed as percent activity relative to AII (angiotensin II), measured in rabbit aorta strip assay
Rattus norvegicus [9] = assay: In vivo AII-like activity, expressed as percent activity relative to AII (angiotensin II), measured in rat blood pressure assay; g = partial agonist at 10 ng/mL; assay type: functional, organism-based; details: filed as partial agonist; how it was run: as §2
Oryctolagus cuniculus [10] = species: Oryctolagus cuniculus; assay: In vitro AII-like activity, expressed as percent activity relative to AII (angiotensin II), measured in rabbit aorta; assay type: functional

Biological activity [1] [%]	Compound	ID50 (Rattus norvegicus [7]) [ng min-1 rat-1]	other results
-0	CC[C@H](C)[C@H](NC(=O)[C@@H]1CCCN1C(=O)[C@H](Cc1c[nH]cn1)NC(=O)[C@@H](NC(=O)[C@H](Cc1ccc(O)cc1)NC(=O)[C@@H](NC(=O)[C@@H](CCCN=C(N)N)NC(=O)CNC)C(C)C)[C@@H](C)CC)C(=O)O	–	ID50 (Rattus norvegicus [2]): 150 ng min-1 rat-1
-0	CC[C@H](C)[C@H](NC(=O)[C@@H]1CCCN1C(=O)[C@@H](Cc1c[nH]cn1)NC(=O)[C@@H](NC(=O)[C@H](Cc1ccc(O)cc1)NC(=O)[C@@H](NC(=O)[C@H](CCCN=C(N)N)NC(=O)CNC)C(C)C)[C@@H](C)CC)C(=O)O	–	Biological activity (Rattus norvegicus [3]): 0%; ID50 (Rattus norvegicus [2]): >1000 ng min-1 rat-1
–	CC[C@H](C)[C@H](NC(=O)[C@H](Cc1ccc(O)cc1)NC(=O)[C@@H](NC(=O)[C@H](CCCN=C(N)N)NC(=O)CNC)C(C)C)C(=O)N[C@@H](Cc1c[nH]cn1)C(=O)N1CCC[C@H]1C(=O)N[C@@H](CCc1ccccc1)C(=O)O	–	pA2 (Oryctolagus cuniculus [4]): Partial agonist; Biological activity (Oryctolagus cuniculus [5]): Partial agonist
-0	CC[C@H](C)[C@H](NC(=O)[C@@H]1CCCN1C(=O)[C@H](Cc1c[nH]cn1)NC(=O)[C@H](NC(=O)[C@H](Cc1ccc(O)cc1)NC(=O)[C@H](NC(=O)[C@H](CCCN=C(N)N)NC(=O)CNC)C(C)C)C(C)C)C(=O)O	–	Biological activity (Rattus norvegicus [6]): 0%; ID50 (Rattus norvegicus [2]): >1000 ng min-1 rat-1
-0	CC[C@H](C)[C@H](NC(=O)[C@@H]1CCCN1C(=O)[C@H](Cc1c[nH]cn1)NC(=O)[C@@H](NC(=O)[C@H](Cc1ccc(O)cc1)NC(=O)[C@@H](NC(=O)[C@H](CCCN=C(N)N)NC(=O)CNC)C(C)C)[C@@H](C)CC)C(=O)O	–	ID50 (Rattus norvegicus [2]): 10 ng min-1 rat-1
-0	CC[C@H](C)[C@H](NC(=O)[C@H](Cc1ccc(O)cc1)NC(=O)[C@@H](NC(=O)[C@H](CCCN=C(N)N)NC(=O)CNC)C(C)C)C(=O)N[C@@H](Cc1c[nH]cn1)C(=O)N1CCC[C@H]1C(=O)N[C@@H](C(=O)O)c1ccccc1	3.5	–
-0	CC[C@H](C)[C@H](NC(=O)[C@H](Cc1ccccc1)NC(=O)[C@@H](NC(=O)[C@H](CCCN=C(N)N)NC(=O)CNC)C(C)C)C(=O)N[C@@H](Cc1c[nH]cn1)C(=O)N1CCC[C@H]1C(=O)N[C@@H](Cc1ccc(O)cc1)C(=O)O	50	–
-0	CC[C@H](C)[C@H](NC(=O)[C@H](Cc1ccc(O)cc1)NC(=O)[C@@H](NC(=O)[C@H](CCCN=C(N)N)NC(=O)CNC)C(C)C)C(=O)N[C@@H](Cc1c[nH]cn1)C(=O)N1CCC[C@H]1C(=O)N[C@@H](C)C(=O)O	15	–
-0	CC[C@H](C)[C@H](NC(=O)[C@H](Cc1ccccc1)NC(=O)[C@@H](NC(=O)[C@H](CCCN=C(N)N)NC(=O)CNC)C(C)C)C(=O)N[C@@H](Cc1c[nH]cn1)C(=O)N1CCC[C@H]1C(=O)N[C@H](Cc1ccc(O)cc1)C(=O)O	25	–
–	CC[C@H](C)[C@H](NC(=O)[C@H]1CCCN1C(=O)[C@H](Cc1c[nH]cn1)NC(=O)[C@@H](NC(=O)[C@H](Cc1ccc(O)cc1)NC(=O)[C@@H](NC(=O)[C@H](CCCNC(=N)N)NC(=O)[C@@H](N)CC(=O)O)C(C)C)[C@@H](C)CC)C(=O)O	–	Biological activity (Oryctolagus cuniculus [8]): 0.1%
-0	CC[C@H](C)[C@H](NC(=O)[C@H](Cc1ccc(O)cc1)NC(=O)[C@@H](NC(=O)[C@H](CCCN=C(N)N)NC(=O)CNC)C(C)C)C(=O)N[C@H](Cc1c[nH]cn1)C(=O)N1CCC[C@H]1C(=O)N[C@H](Cc1ccccc1)C(=O)O	0	Biological activity (Rattus norvegicus [6]): 0%
–	CC[C@H](C)[C@H](NC(=O)[C@H](Cc1ccc(O)cc1)NC(=O)[C@@H](NC(=O)[C@H](CCCN=C(N)N)NC(=O)CNC)C(C)C)C(=O)N[C@@H](Cc1c[nH]cn1)C(=O)N1CCC[C@H]1C(=O)N[C@H](C(=O)O)c1ccccc1	–	Biological activity (Oryctolagus cuniculus [5]): Partial agonist; Biological activity (Rattus norvegicus [9]): Partial agonist
–	CC[C@H](C)[C@H](NC(=O)[C@H](Cc1ccc(O)cc1)NC(=O)[C@@H](NC(=O)[C@H](CCCNC(=N)N)NC(=O)CNC)C(C)C)C(=O)N[C@@H](Cc1c[nH]cn1)C(=O)N1CCC[C@H]1C(=O)N[C@H](Cc1ccccc1)C(N)=O	12.5	–
–	CC[C@H](C)[C@H](NC(=O)[C@H](Cc1ccc(O)cc1)NC(=O)[C@@H](NC(=O)[C@H](CCCN=C(N)N)NC(=O)CNC)C(C)C)C(=O)N[C@@H](Cc1c[nH]cn1)C(=O)N1CCC[C@H]1C(=O)N[C@H](Cc1ccccc1)C(=O)O	12.5	Biological activity (Oryctolagus cuniculus [10]): 0%
–	CC[C@H](C)[C@H](NC(=O)[C@H](Cc1ccc(O)cc1)NC(=O)[C@@H](NC(=O)[C@H](CCCNC(=N)N)NC(=O)CNC)C(C)C)C(=O)N[C@@H](Cc1c[nH]cn1)C(=O)N1CCC[C@H]1C(=O)N[C@@H](C(=O)O)C(C)C	50	Biological activity (Rattus norvegicus [3]): 10
–	CC[C@H](C)[C@H](NC(=O)[C@H](Cc1ccc(O)cc1)NC(=O)[C@@H](NC(=O)[C@H](CCCNC(=N)N)NC(=O)CNC)C(C)C)C(=O)N[C@@H](Cc1c[nH]cn1)C(=O)N1CCC[C@H]1C(=O)N[C@](C)(Cc1ccccc1)C(=O)O	10	–
-0	CC[C@H](C)[C@H](NC(=O)[C@H](Cc1ccc(O)cc1)NC(=O)[C@@H](NC(=O)[C@H](CCCN=C(N)N)NC(=O)CNC)C(C)C)C(=O)N[C@@H](Cc1c[nH]cn1)C(=O)N1CCC[C@H]1C(=O)N[C@H](Cc1ccc(O)cc1)C(=O)O	20	–

— ChEMBL document CHEMBL1124265, “Effects of D-amino acid substitution on antagonist activities of angiotensin II analogues” (J Med Chem, 1988)
